Source: ChEMBL document CHEMBL1147901, “Anticancer, neuroprotective activities and computational studies of 2-amino-1,3,4-thiadiazole based compound” (Bioorg Med Chem, 2007)
The source made the active and inactive calls.

Tests used:
[1] = tested on: A549; test: Antiproliferative activity against human A549 cells at 10 uM after 96 hrs by MTT assay; format: functional, cell-based; details: A549, 96 h
Summary of the method: (§1)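 MTT viability. Seeded per well at 0.5 × 10^4 (C6), 1 × 10^4 (TE671, A549) or 3 × 10^4 (HT-29, SK-N-AS). Next day exposed to serial dilutions (5–100 µM) in fresh medium with 10% FBS at 37 °C, 5% CO2 for 96 h. MTT (5 mg/mL) for 4 h, formazan dissolved overnight in 10% SDS/0.01 N HCl, A570. Threshold concentration giving antiproliferative effect recorded.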

[2] = organism: Rattus norvegicus; test: Neuroprotective activity against serum deprivation induced neurotoxicity in rat cortical neurons; format: functional
Summary of the method: (§2)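 Cortical neurons from E18 Wistar rat fetuses, plated at 5 × 10^5 cells/mL on poly-L-lysine in B-27/Neurobasal medium and grown to 14 days. Insult was glutamate (500 µM) or serum deprivation (Neurobasal without B-27), alone or with 10 or 25 µM compound, for 48 h. MTT read-out as mean normalized OD ±SEM of 4–8 trials.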

[3] = tested on: C6; test: Antiproliferative activity against rat glioma C6 cells at 25 uM after 96 hrs by MTT assay; format: functional, cell-based; details: C6, 96 h; summary of the method: as §1
[4] = tested on: HT-29; test: Antiproliferative activity against human HT29 cells at 5 uM after 96 hrs by MTT assay; format: functional, cell-based; details: HT-29, 96 h; summary of the method: as §1
[5] = tested on: C6; test: Antiproliferative activity against rat glioma C6 cells assessed as decreased cell division after 48 hrs; format: functional, cell-based; details: C6, 48 h
Summary of the method: (§3)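 BrdU ELISA. Cells seeded at 2 × 10^4 (A549) or 1 × 10^4 (C6) per well. Next day, fresh medium containing serial dilutions (5–50 µM) was added for 48 h. Cells were then labelled with 10 µM BrdU for 2 h, fixed/denatured 30 min, probed with peroxidase anti-BrdU and developed with TMB. Stopped with 1 M H2SO4, A450. Mean normalized OD ±SEM of 5–8 trials, linear regression.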

[6] = tested on: C6; test: Inhibition of rat glioma C6 cell migration at 5 uM after 24 hrs; format: functional, cell-based
Summary of the method: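 Scratch-wound assay. 1 × 10^6 C6 cells were plated per 4-cm dish. Next day the monolayer was scratched with a pipette tip and rinsed twice with PBS. Fresh medium alone or with 5 µM compound for 24 h, then May-Grünwald–Giemsa staining. Cells migrated into the wound were counted on micrographs as mean per field ±SEM over 50 wound areas from four micrographs; Student's t test.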

[7] = tested on: TE-671; test: Antiproliferative activity against human TE671 cells at 10 uM after 96 hrs by MTT assay; format: functional, cell-based; details: TE-671, 96 h; summary of the method: as §1
[8] = tested on: SK-N-AS; test: Antiproliferative activity against human SK-N-AS cells at 25 uM after 96 hrs by MTT assay; format: functional, cell-based; summary of the method: as §1
[9] = organism: Rattus norvegicus; test: Neuroprotective activity against glutamate-induced neurotoxicity in rat cortical neurons; format: functional; summary of the method: as §2
[10] = tested on: A549; test: Antiproliferative activity against human A549 cells assessed as decreased cell division after 48 hrs; format: functional, cell-based; details: A549, 48 h; summary of the method: as §3

With `Oc1ccc(-c2nnc(Nc3ccc(F)cc3)s2)c(O)c1` the IC50 [1] was 22.8 µM, the Activity [2] was “Dose-dependent effect” and the IC50 [3] was 27.3 µM. For the same molecule, the IC50 [4] was 33.1 µM, the IC50 [5] was 23.5 µM and the Activity [6] was “Active”. The IC50 [7] was 26 µM, the IC50 [8] was 54.7 µM and the Activity [9] was “Dose-dependent effect”. For the same molecule, the IC50 [10] was 13.7 µM.
